Shown are actives, neighbours in structure and some others; about 1.9% of the full set was active somewhere.
RAD54 inh: inhibitors of human RAD54 branch migration, primary screen, biochemical, fluorescence, single point; DNA repair and recombination protein RAD54-like (Homo sapiens), Q92698; hit rate 0.14% among 360,000; RAD54 Holliday junction branch migration, FAM/BHQ fluorescence; AID 602329, 2012; inhibition, % at 10.4 µM;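 active means mean normalized replicate activity at least 40 and at least half of replicates scoring 40 or more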;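 further: 0% = median of neutral control wells and 100% = median of positive control wells; inhibitors cause a drop in the FAM fluorescence signal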
Target sequence (Q92698 whole entry, looked up): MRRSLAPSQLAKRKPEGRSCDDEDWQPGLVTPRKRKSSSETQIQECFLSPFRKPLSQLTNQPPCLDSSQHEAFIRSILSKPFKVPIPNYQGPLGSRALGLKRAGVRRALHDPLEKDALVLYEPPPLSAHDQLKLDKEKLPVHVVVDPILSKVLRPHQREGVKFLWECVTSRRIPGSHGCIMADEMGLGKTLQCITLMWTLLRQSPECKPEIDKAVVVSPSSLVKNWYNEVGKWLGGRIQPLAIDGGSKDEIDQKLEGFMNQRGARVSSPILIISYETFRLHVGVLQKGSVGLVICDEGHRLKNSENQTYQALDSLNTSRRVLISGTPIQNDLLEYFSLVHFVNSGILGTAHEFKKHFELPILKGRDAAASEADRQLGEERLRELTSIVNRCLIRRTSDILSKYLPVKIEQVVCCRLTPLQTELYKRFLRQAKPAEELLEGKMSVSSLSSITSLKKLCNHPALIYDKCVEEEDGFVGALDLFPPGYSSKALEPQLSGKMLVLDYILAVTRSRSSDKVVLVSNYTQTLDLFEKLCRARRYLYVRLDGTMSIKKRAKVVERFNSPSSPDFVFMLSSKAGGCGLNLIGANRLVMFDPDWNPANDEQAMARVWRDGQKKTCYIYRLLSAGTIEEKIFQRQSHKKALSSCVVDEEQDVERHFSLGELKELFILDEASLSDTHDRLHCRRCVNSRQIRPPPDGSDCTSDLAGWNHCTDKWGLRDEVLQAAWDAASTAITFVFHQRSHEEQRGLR
PglD inh: C. jejuni PglD acetyltransferase inhibitors, primary screen, biochemical, DTNB colorimetric, single point | purified PglD enzyme, DTNB colorimetric CoA detection | inhibition, % at 12.5 µM | hit rate 0.098% among 360,000 | AID 602405, 2012; in the data active means inhibition above about 16%, passing the limit was not always enough
RAD52 anneal inh: RAD52 DNA annealing inhibitors, primary screen, biochemical, FRET, single point, set 2; hit rate 0.46% among 360,000; inhibition, % at 18.7 µM; recombinant RAD52 DNA annealing, FRET fluorescence;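 active means every replicate showing at least 50% inhibition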
Ecoli rRNA inh: reduced GFP signal of wild-type E. coli, primary screen, bacterial rRNA inhibitor project, GFP/RFP fluorescence, OD600, single point. hit rate 1.6% among 350,000. E. coli WT GFP vs humanized-ribosome RFP mutants, 24 h; stronger effect = lower value; DMSO median 0, no signal -100. GFP signal change (wild-type ribosome), % (test concentration not listed);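 active means significant combined selectivity score with lowered wild-type GFP, culture density cut under 30%, mutant RFP and density less affected; inactive means any of these conditions unmet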
Cneo AK release: Cryptococcus neoformans cell lysis inducers, primary screen, AK release luminescence, single concentration; lysis activity, % at 15 µM; C. neoformans lysis, adenylate kinase release luminescence, 4 h; normalised: neutral wells 0, clomiphene wells 100; hit rate 0.2% among 360,000; AID 651654, 2012;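 active means mean lysis activity across replicates of at least 80%, whatever share of replicates individually reach that level; inactive means mean lysis activity below 80%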
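Signal: Adenylate kinase release luminescence | Assay system: Log-phase Cryptococcus neoformans yeast cells | Input: Cells at 5 × 10^6 per mL | Buffer or medium: Fresh YPD growth medium | Compound: Single dose | Schedule: Static 4 h at 37 °C with compound, 1 h detection | Controls: Clomiphene | Read-out: Luminescence rise reflecting yeast cell lysis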
Numbers without * were called inactive; · = no result shown.

SMILES	RAD54 inh	PglD inh	RAD52 anneal inh	Ecoli rRNA inh	Cneo AK release
COc1ccccc1/C=C1\SC(=S)N(CCC(=O)N2CCN(C)CC2)C1=O	-1.3	-1.4	-18.4	-18.8*	-0.5
CC1=C(O)C(=O)OC1c1c(Cl)cccc1Cl (configuration not stated)	2.1	-6.3	-27.6	-28.9*	0.0
CC(C)CC#Cc1ccc2c(c1)O[C@@H](CN(C)Cc1ccccn1)[C@@H](C)CN([C@@H](C)CO)S2(=O)=O	-2.3	-1.7	9.9	-33.6	-9.5
COc1ccc2c3c([nH]c2c1)[C@H](CO)N(C(=O)CN(C)C)CC31CN(CC2CCCC2)C1	·	·	49.3	3.0	·
Cc1cccc(-c2ccc([C@H]3[C@@H](CO)N4CCCCN(C(=O)c5ccc6c(c5)OCO6)C[C@H]34)cc2)c1	-0.2	0.9	-24.8	-58.6	2.0
Cn1c(=O)c(-c2cc(=O)[nH][nH]2)c(O)c2ccccc21	·	·	-9.7	-34.1*	·
CCc1nc2c(C#N)c(-c3ccc(Cl)cc3)ccn2n1	-15.8	5.0	·	·	-0.2
C[C@H]1CCCCO[C@@H](CN(C)Cc2ccc(C(=O)O)cc2)[C@@H](C)CN([C@@H](C)CO)C(=O)c2cc(NS(=O)(=O)c3ccc(F)cc3)ccc2O1	-5.9	-0.6	5.3	0.2	-8.5
COc1ccc(S(=O)(=O)Nc2ccc3c(c2)C(=O)N([C@H](C)CO)C[C@@H](C)[C@H](CN(C)C(=O)NC(C)C)OCCCC[C@@H](C)O3)cc1	5.6	1.8	17.8	0.1	-7.5
C[C@H](O)C#Cc1ccc2c(c1)O[C@H](CN(C)Cc1ccncc1)[C@H](C)CN([C@H](C)CO)S2(=O)=O	-2.2	1.2	11.3	-2.5	95.3*
Cc1cccc(-c2ccc([C@H]3[C@H]4CN(S(=O)(=O)c5ccccc5F)CCCCN4[C@H]3CO)cc2)c1	-1.6	-0.4	-0.6	0.7	3.0
O=C(CN1CCOCC1)Nc1nc(-c2ccc3c(c2)CCN3S(=O)(=O)c2ccccc2)cs1	-2.8	6.2	-2.0	-10.6	0.8
COc1ccccc1CNC(=O)CSc1ccc(-c2ccccn2)nn1	·	·	-8.9	1.3	·
Cc1ccc(S(=O)(=O)Nc2ccc3c(c2)C(=O)N([C@H](C)CO)C[C@H](C)[C@@H](CN(C)CC2CCCCC2)OCCCC[C@@H](C)O3)cc1	-1.5	-1.2	23.4	2.8	-9.2
CC1=C(C(=O)OC2CCCC2)C(c2coc3ccc(C)cc3c2=O)C2=C(CCCC2=O)N1 (configuration not stated)	-1.0	-3.9	-26.4	-26.6	-0.8
COc1cccc(CNC(=O)C[C@H]2C=C[C@@H](NS(=O)(=O)c3ccccc3OC)[C@@H](CO)O2)c1	·	·	·	-2.4	·
Cc1cc(C)cc(NC(=O)Nc2cc(S(=O)(=O)N(C)C)ccc2C)c1	-5.4	-0.8	-3.2	-23.1*	-1.1
N=c1c2c(n(Cc3cccc(Cl)c3)c3c1CCC3)CCCC2	·	·	-3.2	-51.8*	·
CCC1=NN(C(=O)c2ccc(C)cc2)C(O)(c2ccc(Br)cc2)C1 (configuration not stated)	-3.4	3.2	·	·	-2.7
COc1ccc(S(=O)(=O)NNC(=O)C(=O)NNc2ccccn2)cc1	-12.0	-2.6	-11.1	-30.7*	-1.3
COc1cc2c(cc1OC)-c1c(OC)c(OC)cc3ccnc(c13)C2=O	88.2*	-0.5	-113.8	-22.2	4.7
Cc1ccc(NC(=O)COC(=O)C2CC3C=CC2C3)cc1S(=O)(=O)N1CCCCC1 (configuration not stated)	5.3	-1.4	-9.8	-25.6*	1.2
O=C(Cn1cc(C(=O)c2ccco2)c2ccccc21)Nc1ccccc1F	·	·	3.0	-21.7*	·
S=c1nc(-c2ccccc2Cl)n(Cc2cccnc2)c2c1CCCC2	·	·	-12.7	-26.2*	·
CCn1cc(Br)c(C(=O)Nc2ccc(C(=O)OC(C)C)cc2)n1	9.4	-4.0	-8.8	-21.4*	-5.7
SMILES	RAD54 inh	PglD inh	RAD52 anneal inh	Ecoli rRNA inh	Cneo AK release
CC(=O)NCCc1nc2ccccc2n1CCOc1ccccc1	-6.2	3.7	-4.9	-0.4	0.9
CC(=O)Nc1ccc2c(O)cc(S(=O)(=O)O)cc2c1	-4.0	1.1	-38.2	-0.2	1.5
COc1ccc(NC(=O)O[C@H](c2ccc(OC)c(O)c2)[C@@H](CCO)OC)cc1	-7.4	10.9	-6.9	·	-10.4
O=C(Nc1ccc(F)cc1)N1CCCCN2[C@H](C1)[C@@H](c1ccc(-c3ccccc3F)cc1)[C@@H]2CO	2.0	0.1	55.3*	·	0.9
COc1ccc(/C=C/C(=O)Nc2cc(S(=O)(=O)N3CCOCC3)ccc2N2CCCC2)cc1OC	·	·	-5.7	-21.6*	·
COc1cccc(OC)c1C(=O)Nc1ccc(N2CCN(C(=O)c3cccs3)CC2)cc1	-4.2	2.1	1.9	-3.2	0.8
Cc1cc(Cl)ccc1NC(=S)NC(C)(C)C	·	·	11.8	-35.4*	·
CCC(C)c1ccc(NC(=S)N2CCN(c3ccccn3)CC2)cc1 (configuration not stated)	-3.0	4.6	-24.5	-27.2	104.8*
C=CCNC(=S)NNC(=O)c1csc(C)c1C	9.1	6.6	·	·	2.3
CCCNC(=O)N1CC2(CCN(Cc3ccc(F)cc3)CC2)c2c([nH]c3cc(OC)ccc23)[C@H]1CO	·	·	·	-2.1	·
COc1ccc(NC(=O)Nc2ccc3c(c2)C(=O)N([C@H](C)CO)C[C@@H](C)[C@H](CN(C)C(=O)Nc2ccc4c(c2)OCO4)O3)cc1	39.4	-1.6	·	3.1	-4.5
CCOc1ccc(NS(=O)(=O)c2ccc(C(=O)N3CCN(c4ncccn4)CC3)cc2)cc1	·	·	1.4	-22.6*	·
CC(C)n1nnnc1C1c2ccccc2C(=O)N1CCc1c[nH]c2ccccc12 (configuration not stated)	·	·	-11.8	-29.5*	·
COc1cc(C(=O)NC2CCN(C)CC2)ccc1Nc1ncc2c(n1)N(Cc1ccccc1)CCC(=O)N2C	30.8	-4.1	69.8*	-4.9	6.8
C[C@@H]1CCCCO[C@@H](CN(C)Cc2ccncc2)[C@H](C)CN([C@@H](C)CO)C(=O)c2cc(NC(=O)CCCCCC(=O)Nc3ccccc3N)ccc2O1	·	·	10.6	-0.9	·
O=c1cc(N2CCCCC2)c(-c2ccccc2)nn1Cc1ccccc1	·	·	-16.6	-59.8	·
Cc1cc(OCC(=O)O/N=C(\N)Cc2cccs2)ccc1Br	1.5	-2.2	-19.0	-23.6*	-3.6
C[C@H](CO)N1C[C@H](C)[C@H](CN(C)C(=O)Nc2ccc(F)cc2)Oc2c(NC(=O)Nc3ccc(F)cc3)cccc2C1=O	-11.6	2.9	8.5	-11.4	-3.8
COc1ccc(N2CC(C(=O)Nc3nc4ccc(F)cc4s3)CC2=O)c(OC)c1 (configuration not stated)	5.9	0.2	-11.2	-30.5*	-3.6

Screening data: PubChem, Broad Institute
